Experiment [1] relates to Folylpolyglutamate synthase (Mus musculus). The experiment can be described thus: Inhibition of Folyl-polyglutamate synthase from mouse liver. Details: concentration or dose not given beside the values. Conditions: concentration not given here.
Experiment [2] in a line: (§1) Inhibition of Folyl-polyglutamate synthase from mouse liver. The gist of the method:
(§2)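 Partially purified mouse liver enzyme, run at 37 °C for 1 h in Tris buffer pH 8.6 with 20 mM α-thioglycerol. The mixture held 1 mM [3H]-L-glutamic acid, 500 μM folic acid and 500 μM inhibitor. Activity is expressed as percent of untreated control. Ki,s comes from a slope replot of double-reciprocal 1/V versus 1/S plots, and was not determined where inhibition was below 30%.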

The species named for experiment [3] is Mus musculus. The description is as §1. Conditions: concentration not given here. An outline of the steps:
as §2

Experiment [4] has as its target T1, Dihydrofolate reductase (Mus musculus, UniProt P00375).
T1 sequence (P00375 whole entry): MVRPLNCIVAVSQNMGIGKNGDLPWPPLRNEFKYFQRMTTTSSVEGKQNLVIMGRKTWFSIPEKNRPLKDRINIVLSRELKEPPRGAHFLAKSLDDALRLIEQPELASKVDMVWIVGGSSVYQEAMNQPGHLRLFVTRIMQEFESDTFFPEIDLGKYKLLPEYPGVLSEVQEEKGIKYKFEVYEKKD
In words: Inhibition of dihydrofolate reductase (DHFR) in mouse L1210 leukemia cells. In kind it is cell-based.

The test system of experiment [5] is L1210 ( R81). In words: (§3) Inhibition of cell growth against highly MTX- and AMT-resistant mutant L1210/R81. The format is functional, cell-based. The following applies: Mus musculus.
Experiment [6] deals with L1210. The experiment can be described thus: Inhibition of cell growth against cultured L1210 leukemia cells in mouse. In kind it is functional, cell-based.
The subject of experiment [7] is L1210. The experiment is described as §3. In kind it is functional, cell-based. Conditions: Mus musculus.

A word on the inhibition: it is the drop in the measured response relative to a control, in per cent. On to `CN(Cc1cnc2nc(N)nc(N)c2n1)c1ccc(C(=O)NCCP(=O)(O)O)cc1`, for which the inhibition in experiment [1] was determined as 22%.
`CN(Cc1cnc2nc(N)nc(N)c2n1)c1ccc(C(=O)NCCCP(=O)(O)O)cc1` displayed an inhibition in experiment [1] of 16%.
The term Ki denotes a dissociation constant, usually derived from enzyme kinetics or from competition with a known ligand. What is called IC50 is the concentration needed to halve the response being measured. In experiment [2], `Nc1nc(N)c2nc(CNc3ccc(C(=O)NC(CCCP(=O)(O)O)C(=O)O)cc3)cnc2n1` (stereo not given) displayed a Ki of 124 µM. Also, in experiment [3], the inhibition was 52%. In addition, the IC50 in experiment [4] is 0.083 µM; in experiment [5], over 460 µM; in experiment [6], 0.12 µM.
In experiment [1], `CN(Cc1cnc2nc(N)nc(N)c2n1)c1ccc(C(=O)NCCS(=O)(=O)O)cc1` registered an inhibition of 22%.
The same measure, in the same setting: the result for `CN(Cc1cnc2nc(N)nc(N)c2n1)c1ccc(C(=O)NCCCCS(=O)(=O)O)cc1` reads 26%; that for `CN(Cc1cnc2nc(N)nc(N)c2n1)c1ccc(C(=O)NCCCS(=O)(=O)O)cc1`, 18%.
Compound `Nc1nc(N)c2nc(CNc3ccc(C(=O)NC(CP(=O)(O)O)C(=O)O)cc3)cnc2n1` (stereo not given) yielded a Ki in experiment [2] of 900 µM. The same compound displayed an inhibition in experiment [3] of 22%. Besides, the IC50 in experiment [4] is 0.55 µM; in experiment [7] it was 390 µM; in experiment [6] it was 0.25 µM.
`CCOP(=O)(O)CCCNC(=O)c1ccc(N(C)Cc2cnc3nc(N)nc(N)c3n2)cc1` returned an inhibition in experiment [1] of 9%.
For the compound `CN(Cc1cnc2nc(N)nc(N)c2n1)c1ccc(C(=O)NC(CCP(=O)(O)O)C(=O)O)cc1` (stereo not given), the inhibition in experiment [1] came to 53%.
`CN(Cc1cnc2nc(N)nc(N)c2n1)c1ccc(C(=O)NCS(=O)(=O)O)cc1`: the inhibition in experiment [1] worked out at 19%.
Still for that read-out and setting: then `CN(Cc1cnc2nc(N)nc(N)c2n1)c1ccc(C(=O)NC(CCS(=O)(=O)O)C(=O)O)cc1` (stereo not given), with 59%; and `Nc1nc(N)c2nc(CNc3ccc(C(=O)NC(CCS(=O)(=O)O)C(=O)O)cc3)cnc2n1` (stereo not given), with 77%.
The compound `Nc1nc(N)c2nc(CNc3ccc(C(=O)NC(CCCCP(=O)(O)O)C(=O)O)cc3)cnc2n1` (stereo not given) showed a Ki in experiment [2] of 155 µM. Further, the inhibition in experiment [3] was 44%. The IC50 was 0.067 µM in experiment [4], over 280 µM in experiment [5] and 0.13 µM in experiment [6].
The compound `Nc1nc(N)c2nc(CNc3ccc(C(=O)NC(CCP(=O)(O)O)C(=O)O)cc3)cnc2n1` (stereo not given) displayed a Ki in experiment [2] of 8.4 µM. The same compound yielded an inhibition in experiment [3] of 100%. Besides, the results for the IC50 in experiment [4], in experiment [5] and in experiment [6] were 0.063 µM, 240 µM and 0.067 µM, respectively.

Source of the values: ChEMBL document CHEMBL1124238, “Methotrexate analogues. 32. Chain extension, alpha-carboxyl deletion, and gamma-carboxyl replacement by sulfonate and phosphonate: effect on enzyme binding and cell-growth inhibition” (J Med Chem, 1988).
